From PMC3304489 (Biochemical Journal, 2012) come the findings set out here.

This experiment deals with MALT1. Description: Effect of buffer additives on MALT1 activity. The experiment is classed as biochemical, human. The following applies: 50 mM Hepes, 100 mM NaCl, 0.9 M sodium citrate, pH 7.5, supplemented with additive (Figure 2C and results not shown). The essentials: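 Recombinant human MALT1, expressed in E. coli and Ni-NTA purified, used as full-length (150 nM) and as His-tagged catalytic domain (residues 329–566, 4 μM). Each was assayed in 50 mM Hepes, 100 mM NaCl, 0.9 M sodium citrate (pH 7.5) with the indicated additives. Experiments were repeated three times, and mean ± S.E.M. is reported.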
Take `[Ca+2].[Cl-].[Cl-]` [CaCl2]: the “effect of buffer additive on the activity of MALT1 (in words)” value is “no substantial effect”.
With `O=C(O)CN(CCN(CC(=O)O)CC(=O)O)CC(=O)O` [EDTA], the “effect of buffer additive on the activity of MALT1 (in words)” value is “no substantial effect”.
The value for `O[C@@H](CS)[C@@H](O)CS` (racemic) [DTT, dithiothreitol] was “activity was enhanced”; that for `c1cnc2c(c1)ccc1cccnc12` [1,10-phenanthroline] was “no substantial effect”.
